Results on six compounds are retold here after ChEMBL document CHEMBL1121816, “Adrenoceptor blocking agents. Compounds related to metoprolol” (1981).

For test [1], the species on record is Felis catus. In words: Antagonistic effect of compound on peripheral vascular resistance was measured as KB in cats. It counts as functional. Summed up:
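Reserpinized (5 mg/kg, 18 h prior), pentobarbital-anesthetized, vagotomized, ventilated cats. One hind leg perfused with the animal's own blood via the femoral artery at a constant flow above 10 mL/min; resistance read as perfusion pressure. Compound infused iv for 10 min in five stepwise concentrations, each followed by ia isoprenaline at about 80%-maximal dose. KB assumes competitive antagonism.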

Test [2] has as its target Beta-1 adrenergic receptor (Homo sapiens) (UniProt P08588). Nature of the test: Intrinsic activity of compound against beta-1-adrenergic receptor given as percent of maximal heart rate by iv injection of supramaximal doses of isoprenaline (IPR). To be noted: Felis catus. It counts as functional, organism-based.
The target is the same in test [3]. In words: Agonistic effect of compound against beta-1-adrenergic receptor given as geometric mean (KA) of effect on heart rate. In kind it is functional. To be noted: Felis catus. Summed up:
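Cats of either sex (2.6–3.2 kg), starved 24 h, given reserpine 5 mg/kg 18 h before; pentobarbital 30 mg/kg ip, then 0.1 mg/min/kg infusion; ventilated, bilaterally vagotomized. Heart rate triggered from carotid pressure. Compound infused iv for 10 min at 1.0 mL/min in five rising concentrations. KA taken as the dose giving a semimaximal heart-rate increase.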

Beta-1 adrenergic receptor (Homo sapiens), sequence (P08588 whole entry, looked up): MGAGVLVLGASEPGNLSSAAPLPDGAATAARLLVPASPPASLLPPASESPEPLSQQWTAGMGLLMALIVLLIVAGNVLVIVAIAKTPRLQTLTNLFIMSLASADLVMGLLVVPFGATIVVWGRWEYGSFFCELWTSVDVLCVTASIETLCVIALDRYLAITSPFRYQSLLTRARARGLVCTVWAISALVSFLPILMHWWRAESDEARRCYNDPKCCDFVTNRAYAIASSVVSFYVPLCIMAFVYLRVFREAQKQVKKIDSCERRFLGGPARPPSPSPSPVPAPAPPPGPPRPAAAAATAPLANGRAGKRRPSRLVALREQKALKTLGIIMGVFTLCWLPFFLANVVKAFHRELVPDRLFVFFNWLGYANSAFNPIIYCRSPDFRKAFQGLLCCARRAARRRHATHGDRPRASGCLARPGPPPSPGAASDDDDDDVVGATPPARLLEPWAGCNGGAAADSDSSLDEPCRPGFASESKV

Compound `COc1ccc(CCC(O)CNC(C)C)cc1.Cl` (stereo unspecified) had a KB in test [1] of 30.8 µM/kg. The Intrinsic activity in test [2] turned out to be 4.5%.

As to `COCc1ccc(CC(O)CNC(C)C)cc1.Cl` (stereo unspecified), the KB in test [1] was determined as 6.1 µM/kg.

For the compound `COCCc1ccc(C(O)CNC(C)C)cc1.Cl` (stereo unspecified), the KA in test [3] stood at 0.536 µM/kg. Further, the KB in test [1] was 23.6 µM/kg. The compound further came in with an Intrinsic activity in test [2] of 22.5%.

As for `COCCc1ccc(OCC(O)CNC(C)C)cc1.Cl` (stereo unspecified), the KB in test [1] was determined as 0.87 µM/kg.

`COc1ccc(OCC(O)CNC(C)C)cc1.Cl` (stereo unspecified) showed a KA in test [3] of 0.119 µM/kg. In test [1], this compound yielded a KB of 3.42 µM/kg. The compound also yielded an Intrinsic activity in test [2] of 81.2%.

`Cc1ccc(OCCC(O)CNC(C)C)cc1.Cl` (stereo unspecified) gave a KB in test [1] of 1.82 µM/kg.
